Source: ChEMBL document CHEMBL2331224 (J Med Chem, 2013)
Calls of active or inactive are those of the source. No cut-off for these calls is given here.

Legend:
Mus musculus [1] = assay: Toxicity against KKAy mouse assessed as creatinine level at 10 mg/kg/day, po for 14 days (reference value: 0.2 mg/dl); type: organism-based; design: route oral; conditions: in vivo, 336 h
Mus musculus [2] = assay: Toxicity against KKAy mouse assessed as plasma ALP level at 10 mg/kg/day, po for 14 days (reference value: 358.2 +/- 43.1 IU); type: organism-based; design: route oral; conditions: in vivo, 336 h
Mus musculus [3] = assay: Antidiabetic activity in KKAy mouse assessed as reduction in water intake on day 3 to 12 at 10 mg/kg/day, po for 14 days relative to control; type: functional, organism-based
In short: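 Male KK-A^y mice, housed singly after 6 weeks' acclimation and grouped by blood glucose. Oral 10 mg/kg/day or vehicle (1% ethanol/0.5% CMC in water, 10 mL/kg) for 14 days. Body weight, food and water intake were followed. Fed blood glucose was taken from the tail vein by the glucose oxidase method. n = 4−5, ANOVA.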

Rattus norvegicus [4] = assay: Toxicity in Sprague-Dawley rat assessed as change in weight of organs at 30 mg/kg, po for 28 days; type: organism-based; design: dose 30 mg/kg, route oral; conditions: in vivo, 672 h
In short: (§1)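 Male and female SD rats, four weeks old on arrival, two per cage. Oral 30 mg/kg/day or vehicle (1% ethanol/0.5% CMC in water, 5 mL/kg) for 28 days, body weight recorded daily. After overnight fasting and isoflurane anaesthesia, liver, brain, kidney, spleen and testis were weighed, and serum was collected (2000g, 10 min, 4 °C) for blood chemistry.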

Rattus norvegicus [5] = assay: Toxicity in Sprague-Dawley rat assessed as enlargement of spleen at 30 mg/kg, po for 28 days; type: organism-based; design: dose 30 mg/kg, route oral; conditions: in vivo, 672 h; in short: as §1
Rattus norvegicus [6] = assay: Hepatotoxicity in Sprague-Dawley rat at 30 mg/kg/day, po for 28 days; type: toxicity, organism-based; design: route oral; conditions: in vivo, 672 h; in short: as §1
[7] = biological target: T1, Retinoic acid receptor RXR-alpha (Homo sapiens) (UniProt P19793); assay: Partial agonist activity at human RXRalpha by luciferase reporter gene assay
T1 sequence (whole entry): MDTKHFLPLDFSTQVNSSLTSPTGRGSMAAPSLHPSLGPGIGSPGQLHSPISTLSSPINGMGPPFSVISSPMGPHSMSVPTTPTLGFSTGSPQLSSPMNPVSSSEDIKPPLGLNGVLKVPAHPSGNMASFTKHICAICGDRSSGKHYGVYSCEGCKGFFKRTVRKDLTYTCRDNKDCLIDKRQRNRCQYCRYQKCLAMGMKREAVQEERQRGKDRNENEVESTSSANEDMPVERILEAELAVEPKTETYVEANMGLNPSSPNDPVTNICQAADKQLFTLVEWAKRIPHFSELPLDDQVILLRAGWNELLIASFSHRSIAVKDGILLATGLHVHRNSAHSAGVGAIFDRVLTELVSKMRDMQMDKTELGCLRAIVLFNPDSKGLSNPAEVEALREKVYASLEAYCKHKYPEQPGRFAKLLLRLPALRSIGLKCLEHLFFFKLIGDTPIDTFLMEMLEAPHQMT
In short: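 COS-1 cells transfected with RXRα, luciferase reporter under RXR response element, and SEAP control; cells seeded ~2.0 × 10⁴/well with compound (DMSO below 1%), 18 h at 37 °C, 5% CO₂. Luciferase normalized to SEAP, expressed relative to 1 μM LGD1069 as 100%; EC₅₀ from full dose-response curves; triplicate, three experiments.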

[8] = biological target: RXR alpha/PPAR gamma (Homo sapiens) (UniProt P37231+P19793); assay: Transactivation of PPARgamma/RXRalpha (unknown origin) by luciferase reporter gene assay relative to TIPP703; type: protein-complex assay
In short: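 Heterodimer reporter in COS-1 cells co-transfected with RXRα (0.5 μg), partner receptor (LXRα for line 2, PPARγ for line 3; 0.5 μg), partner response element-luciferase (4.0 μg), and SEAP. Compound (DMSO below 1%) with ~2.0 × 10⁴ cells/well, 18 h, 37 °C; luciferase normalized to SEAP; triplicate, three runs.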

[9] = biological target: T2, Retinoic acid receptor gamma (Homo sapiens) (UniProt P13631); assay: Transactivation of RARgamma (unknown origin) by luciferase reporter gene assay relative to All-trans retinoic acid
T2 sequence (whole entry): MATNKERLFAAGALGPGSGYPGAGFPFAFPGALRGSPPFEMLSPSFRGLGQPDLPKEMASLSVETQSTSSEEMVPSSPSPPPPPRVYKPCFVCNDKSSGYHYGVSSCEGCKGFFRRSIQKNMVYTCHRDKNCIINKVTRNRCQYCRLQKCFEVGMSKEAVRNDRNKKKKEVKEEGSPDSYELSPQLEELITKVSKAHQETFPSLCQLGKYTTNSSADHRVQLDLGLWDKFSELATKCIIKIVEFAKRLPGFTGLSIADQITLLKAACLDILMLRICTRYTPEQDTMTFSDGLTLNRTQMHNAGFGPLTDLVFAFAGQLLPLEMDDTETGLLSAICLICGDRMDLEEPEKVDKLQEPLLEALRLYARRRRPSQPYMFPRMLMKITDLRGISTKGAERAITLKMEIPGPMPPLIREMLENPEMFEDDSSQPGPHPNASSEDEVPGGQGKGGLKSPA

[10] = biological target: T3, Retinoic acid receptor RXR-gamma (Homo sapiens) (UniProt P48443); assay: Partial agonist activity at RXRgamma (unknown origin) by luciferase reporter gene assay relative to LGD1069
T3 sequence (whole entry): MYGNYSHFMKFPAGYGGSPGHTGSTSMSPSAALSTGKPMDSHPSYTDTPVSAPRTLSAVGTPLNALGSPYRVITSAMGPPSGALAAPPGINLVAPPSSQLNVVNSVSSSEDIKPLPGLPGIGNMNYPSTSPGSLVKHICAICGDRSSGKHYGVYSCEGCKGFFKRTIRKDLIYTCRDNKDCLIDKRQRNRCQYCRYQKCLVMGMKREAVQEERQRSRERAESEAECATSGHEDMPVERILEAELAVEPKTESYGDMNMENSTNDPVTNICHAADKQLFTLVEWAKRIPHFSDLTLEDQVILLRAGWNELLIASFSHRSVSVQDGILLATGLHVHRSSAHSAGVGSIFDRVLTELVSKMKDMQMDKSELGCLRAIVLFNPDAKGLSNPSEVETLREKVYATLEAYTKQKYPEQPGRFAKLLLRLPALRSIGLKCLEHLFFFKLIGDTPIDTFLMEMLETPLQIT

[11] = biological target: T1, Retinoic acid receptor RXR-alpha (Homo sapiens); assay: Partial agonist activity at RXRalpha (unknown origin) expressed in COS1 cells after 18 hrs by luciferase reporter gene assay relative to bexarotene; type: cell-based; conditions: COS-1
In short: (§2)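 COS-1 cells in DMEM with 10% FBS at 37 °C, 5% CO2, transfected with RXRα, an RXR-response-element luciferase reporter and a SEAP background vector. Cells were seeded at about 2.0 × 10⁴ per well with compound (DMSO below 1%) for 18 h. Luciferase was normalized to SEAP and expressed relative to 1 μM reference RXR full agonist as 100%. EC50 came from full dose-response curves. Triplicates, at least three experiments.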

[12] = biological target: T1, Retinoic acid receptor RXR-alpha (Homo sapiens); assay: Transactivation of RXRalpha (unknown origin) expressed in COS1 cells at 1 uM after 18 hrs by luciferase reporter gene assay relative to bexarotene; type: cell-based; conditions: COS-1; in short: as §2
[13] = biological target: T1, Retinoic acid receptor RXR-alpha (Homo sapiens); assay: Transactivation of RXRalpha (unknown origin) expressed in COS1 cells at 10 uM after 18 hrs by luciferase reporter gene assay relative to bexarotene; type: cell-based; conditions: COS-1; in short: as §2

Activity [7]: Active
Activity [8]: Active
Activity [9]: Active
Activity [10]: Active
Emax [11]: 67%
Efficacy [12]: 65%
Efficacy [13]: 71%
Structure (SMILES): Cc1cc2c(cc1-n1c(C(F)(F)F)nc3cc(C(=O)O)ccc31)C(C)(C)CCC2(C)C
Activity (Mus musculus [1]): 0.2 mg/dL
Activity (Mus musculus [2]): 554 IU
Activity (Mus musculus [3]): Active
Activity (Rattus norvegicus [4]): Non-toxic
Activity (Rattus norvegicus [5]): Toxic
Activity (Rattus norvegicus [6]): Toxic
